Measured values published in ChEMBL document CHEMBL1145079, “Receptor-mediated targeting of a photosensitizer by its conjugation to gonadotropin-releasing hormone analogues” (J Med Chem, 2003).

How the values were obtained:
Type in all cases: functional
[1] = test system: Rattus norvegicus; test: Serum LH releasing potency in vivo after intraperitoneal administration in rats at 3 h
Summary of the method: (§1)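 Blood was drawn by cardiac puncture under light ether anaesthesia at each time point. Serum LH was measured by double-antibody RIA against the LH-RP-3 reference, with three dilutions per serum. Values are mean ± SEM of five rats per group; the experiment was repeated twice more.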

[2] = test system: Rattus norvegicus; test: Serum LH releasing potency in vivo after intraperitoneal administration in rats at 1.5 h; summary of the method: as §1
[3] = test system: Rattus norvegicus; test: Serum LH releasing potency in vivo after intraperitoneal administration in rats at 24 h; summary of the method: as §1
[4] = test system: Rattus norvegicus; test: Serum LH releasing potency in vivo after intraperitoneal administration in rats at 0 h; summary of the method: as §1
[5] = test system: Rattus norvegicus; test: Serum LH releasing potency in vivo after intraperitoneal administration in rats at 6 h; summary of the method: as §1
[6] = test system: Rattus norvegicus; test: Serum LH releasing potency in vivo after intraperitoneal administration in rats at 10 h; summary of the method: as §1
[7] = organism: Rattus norvegicus; test: LH releasing activity in rat
Summary of the method: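 Fifteen-week-old female Wistar-derived rats (220–250 g), given 2 nmol/rat ip in 0.5 mL PBS. Blood drawn by cardiac puncture under light ether anesthesia at set times (1.5–24 h). Serum LH measured by double-antibody RIA at three dilutions per sample. Five rats per group; mean ± SEM.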

| SMILES | Activity [1] [ng/mL] | Activity [2] [ng/mL] | Activity [3] [ng/mL] | Activity [4] [ng/mL] | Activity [5] [ng/mL] | Activity [6] [ng/mL] | ED50 [7] [nM] |
| --- | --- | --- | --- | --- | --- | --- | --- |
| CC(C)C[C@H](NC(=O)[C@H](CCCCN)NC(=O)[C@H](Cc1ccc(O)cc1)NC(=O)[C@H](CO)NC(=O)[C@H](Cc1c[nH]c2ccccc12)NC(=O)[C@H](Cc1c[nH]cn1)NC(=O)[C@@H]1CCC(=O)N1)C(=O)N[C@@H](CCCN=C(N)N)C(=O)N1CCC[C@H]1C(=O)NCC(N)=O | 21.92 | 72.5 | 0.34 | 0.53 | 2.94 | 1.12 |  |
| C=CC1=C(C)c2cc3[nH]c(cc4nc(cc5[nH]c(cc1n2)c(C)c5CCC(=O)O)C(CCC(=O)NCCCC[C@@H](NC(=O)[C@H](Cc1ccc(O)cc1)NC(=O)[C@H](CO)NC(=O)[C@@H](Cc1c[nH]c2ccccc12)NC(=O)[C@@H](Cc1ccccc1)NC(=O)[C@H]1CCC(=O)N1)C(=O)N[C@@H](CC(C)C)C(=O)N[C@@H](CCCN=C(N)N)C(=O)N1CCC[C@H]1C(=O)NCC(N)=O)=C4C)c(C)c3C=C |  |  |  |  |  |  | 1800 |
| C=CC1=C(C)c2cc3[nH]c(cc4nc(cc5[nH]c(cc1n2)c(C)c5CCC(=O)O)C(CCC(=O)NCCCC[C@@H](NC(=O)[C@H](Cc1ccc(O)cc1)NC(=O)[C@H](CO)NC(=O)[C@H](Cc1c[nH]c2ccccc12)NC(=O)[C@H](Cc1c[nH]cn1)NC(=O)[C@@H]1CCC(=O)N1)C(=O)N[C@@H](CC(C)C)C(=O)N[C@@H](CCCN=C(N)N)C(=O)N1CCC[C@H]1C(=O)NCC(N)=O)=C4C)c(C)c3C=C | 11.57 | 10.64 | 0.88 | 0.53 | 8.1 | 2.9 |  |
